ChEMBL document CHEMBL1126776, “Antihyperglycemic activity of novel naphthalenyl 3H-1,2,3,5-oxathiadiazole 2-oxides” (1993)
Where “and” joins values, the source holds several entries; their conditions need not be identical. Equal values may be shown once.

Experiments:
[1] = system: Mus musculus; assay: Percentage change in plasma glucose after 4 days of treatment in db/db mouse at 20 mg/kg (po) in a postprandial assay; format: functional
Procedure, shortened: (§1)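 Male db/db (C57BL/KsJ) mice; postprandial assay after 4 days of oral dosing. Result is % change in plasma glucose relative to the vehicle-treated group. Values are mean ± SE with 4–6 mice per group; p < 0.05 flagged.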

[2] = system: Mus musculus; assay: Percentage change in plasma glucose after 4 days of treatment in db/db mouse at 5 mg/kg (po) in a postprandial assay; format: functional; procedure, shortened: as §1
[3] = system: Mus musculus; assay: Percentage change in plasma glucose after 4 days of treatment in db/db mouse at 100 mg/kg (po) in a postprandial assay; format: functional; procedure, shortened: as §1
[4] = system: Mus musculus; assay: Percentage change in plasma glucose after 4 days of treatment in db/db mouse at 1 mg/kg (po) in a postprandial assay; format: functional; procedure, shortened: as §1
[5] = system: Mus musculus; assay: Percentage change in plasma glucose after 4 days of treatment in db/db mouse at 5 mg/kg (po) in a postprandial assay
[6] = system: Mus musculus; assay: Percentage change in plasma glucose after 4 days of treatment in db/db mouse at 1 mg/kg (po) in a postprandial assay
[7] = system: Mus musculus; assay: Plasma glucose after treatment in obese ob/ob mice at 20 mg/kg (po); format: functional
Procedure, shortened: (§2)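 Female obese ob/ob (C57BL/6J) mice, 3-5 months old, fed ad libitum. Oral gavage once daily for 10 days, vehicle 0.2 mL 2% Tween 80/saline (w/v). Decapitated 4 h after the last dose; blood assayed for glucose. Mean ± SEM; p < 0.05 versus vehicle.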

[8] = system: Mus musculus; assay: Plasma glucose after treatment in obese ob/ob mice at 5 mg/kg (po); format: functional; procedure, shortened: as §2
[9] = system: Rattus norvegicus; assay: Volume of urine collected after treatment in nondiabetic rats at the dose of 25 mg/kg; format: functional
Procedure, shortened: (§3)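 Male Sprague-Dawley rats (nondiabetic), dosed daily by mouth for 11 days. Urine collected over 24 h and assayed for glucose; urine volume, water intake and food intake also measured. Values are mean ± SE, n = 6 per group.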

[10] = system: Rattus norvegicus; assay: Volume of urine collected after treatment in nondiabetic rats at the dose of 5 mg/kg; format: functional; procedure, shortened: as §3
[11] = system: Rattus norvegicus; assay: Change in plasma glucose levels of streptozocin-diabetic rats wtih type I diabetes at dose of 25 mg/kg, po; format: functional
Procedure, shortened: (§4)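 Male Sprague-Dawley rats made diabetic with streptozocin (100 mg/kg, ip). Drug or vehicle given orally once daily for 3 weeks. Tail-tip blood taken 90 min after the last dose and assayed for plasma glucose. Mean ± SE, n = 9-12 per group.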

[12] = system: Rattus norvegicus; assay: Change in plasma glucose levels of streptozocin-diabetic rats wtih type I diabetes at dose of 5 mg/kg, po; format: functional; procedure, shortened: as §4
[13] = system: Rattus norvegicus; assay: Change in urinary glucose excretion of nondiabetic rats at the dose of 25 mg/kg; format: functional, Urine
[14] = system: Rattus norvegicus; assay: Plasma glucose levels of nondiabetic rats after 0 hour of drug administration (25 mg/Kg, po); format: functional
Procedure, shortened: (§5)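 Single oral dose to male Sprague-Dawley nondiabetic rats. Tail-tip blood sampled before dosing and at 1, 2 and 4 h after dosing for plasma glucose. Mean ± SE, n = 5 per group; compared with the respective vehicle group.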

[15] = system: Rattus norvegicus; assay: Plasma glucose levels of nondiabetic rats after 1 hour of drug administration (25 mg/Kg, po); format: functional; procedure, shortened: as §5
[16] = system: Rattus norvegicus; assay: Plasma glucose levels of nondiabetic rats after 2 hour of drug administration (25 mg/Kg, po); format: functional; procedure, shortened: as §5
[17] = system: Rattus norvegicus; assay: Plasma glucose levels of nondiabetic rats after 4 hour of drug administration (25 mg/Kg, po); format: functional; procedure, shortened: as §5
[18] = system: Rattus norvegicus; assay: Amount of food consumed by the rat at a dose of 10 mg/kg; format: functional; procedure, shortened: as §3
[19] = system: Rattus norvegicus; assay: Amount of food consumed by the rat at a dose of 25 mg/kg; format: functional; procedure, shortened: as §3
[20] = system: Rattus norvegicus; assay: Amount of food consumed by the rat at a dose of 5 mg/kg; format: functional; procedure, shortened: as §3
[21] = system: Rattus norvegicus; assay: Volume of water consumed by the rat at a dose of 10 mg/kg; format: functional; procedure, shortened: as §3
[22] = system: Rattus norvegicus; assay: Volume of water consumed by the rat at a dose of 25 mg/kg; format: functional; procedure, shortened: as §3
[23] = system: Rattus norvegicus; assay: Volume of water consumed by the rat at a dose of 5 mg/kg; format: functional; procedure, shortened: as §3
[24] = system: Rattus norvegicus; assay: Volume of urine collected after treatment in nondiabetic rats at the dose of 10 mg/kg; format: functional; procedure, shortened: as §3
[25] = system: Mus musculus; assay: Plasma glucose after treatment in obese ob/ob mice at 200 mg/kg (po); format: functional; procedure, shortened: as §2
[26] = system: Mus musculus; assay: Plasma glucose after treatment in obese ob/ob mice at 50 mg/kg (po); format: functional; procedure, shortened: as §2
[27] = dose 5 mg/kg, in the assay text read “5 mg/kg” for “100 mg/kg”

## O=S1NC(Cc2ccc3ccccc3c2)=NO1 (centres undefined)
[1]
  Change: -37%
[2]
  Change: <-15%

## Cc1ccc2ccc(CC3=NOS(=O)N3)cc2c1Br (centres undefined)
[2]
  Change: -21%

## Cc1ccc2ccc(CC3=NOS(=O)N3)cc2c1 (centres undefined)
[1]
  Change: -36%

## O=S1NC(Cc2ccc3ccccc3c2Br)=NO1 (centres undefined)
[3]; dose 100 mg/kg
  Change: -40% and -21%

## C=Cc1cccc2cc(CC3=NOS(=O)N3)ccc12 (centres undefined)
[2]
  Change: -17%

## CC(CC1=NOS(=O)N1)c1ccc2ccccc2c1 (centres undefined)
[1]
  Change: -27%

## CC(C1=NOS(=O)N1)c1ccc2ccccc2c1 (centres undefined)
[1]
  Change: -49%

## CSc1cccc2cc(CC3=NOS(=O)N3)ccc12 (centres undefined)
[2]
  Change: <-15%

## COc1ccc2cc(CC3=NOS(=O)N3)ccc2c1 (centres undefined)
[1]
  Change: <-15%

## O=S1NC(Cc2ccc3cccc(Cl)c3c2)=NO1 (centres undefined)
[4]
  Change: <-15%
[3]; [27]
  Change: -55%

## O=S1NC(Cc2cc3ccccc3cc2Br)=NO1 (centres undefined)
[4]
  Change: <-15%
[2]
  Change: -28%

## O=S1NC(Cc2ccc3cc(F)ccc3c2Br)=NO1 (centres undefined)
[2]
  Change: -16%

## Cc1cccc2cc(CC3=NOS(=O)N3)ccc12 (centres undefined)
[4]
  Change: <-15%
[3]; [27]
  Change: -37%

## Cc1cc2ccccc2cc1CC1=NOS(=O)N1 (centres undefined)
[3]; dose 100 mg/kg
  Change: -36% and -20%

## O=S1NC(Cc2ccc3c(C(F)(F)F)cccc3c2)=NO1 (centres undefined)
[4]
  Change: <-15%
[3]; [27]
  Change: -30%

## O=S1NC(Cc2ccc3cccc(Br)c3c2)=NO1 (centres undefined)
[3]; dose 100 mg/kg
  Change: -59% and -48%

## COc1ccc(Br)c2cc(CC3=NOS(=O)N3)ccc12 (centres undefined)
[4]
  Change: <-15%

## COc1ccc2ccc(CC3=NOS(=O)N3)cc2c1 (centres undefined)
[2]
  Change: -19%

## CSc1ccc(Br)c2ccc(CC3=NOS(=O)N3)cc12 (centres undefined)
[4]
  Change: <-15%
[2]
  Change: -19%

## O=S1NC(/C=C/c2ccc3ccccc3c2)=NO1 (centres undefined)
[1]
  Change: <-15%

## O=S1NC(CCc2ccc3ccccc3c2)=NO1 (centres undefined)
[1]
  Change: -38%

## O=S1NC(Cc2ccc3ccc(Cl)cc3c2)=NO1 (centres undefined)
[2]
  Change: <-15%

## O=S1NC(CCCc2ccc3ccccc3c2)=NO1 (centres undefined)
[1]
  Change: <-15%

## O=S1NC(Cc2ccc3ccccc3c2Cl)=NO1 (centres undefined)
[4]
  Change: <-15%
[3]; [27]
  Change: -27%

## Cc1c(CC2=NOS(=O)N2)ccc2ccccc12 (centres undefined)
[3]; dose 100 mg/kg
  Change: -36% and -20%

## N#Cc1cccc2ccc(CC3=NOS(=O)N3)cc12 (centres undefined)
[4]
  Change: <-15%
[2]
  Change: <-15%

## C#Cc1cccc2cc(CC3=NOS(=O)N3)ccc12 (centres undefined)
[4]
  Change: -19%
[3]; [27]
  Change: -45%

## CCc1cccc2cc(CC3=NOS(=O)N3)ccc12 (centres undefined)
[4]
  Change: <-15%
[3]; [27]
  Change: -23%

## Cc1cc2ccccc2c(C)c1CC1=NOS(=O)N1 (centres undefined)
[4]
  Change: <-15%
[2]
  Change: -45%

## COc1cccc2cc(CC3=NOS(=O)N3)ccc12 (centres undefined)
[5]
  Change: <-15%
[6]
  Change: <-15%

## O=S1NC(Cc2cc(Br)c3ccccc3c2)=NO1 (centres undefined)
[4]
  Change: <-15%
[2]
  Change: -21%

## O=S1NC(Cc2ccc3c(Br)cccc3c2)=NO1 (centres undefined)
[3]; dose 100 mg/kg
  Change: -47% and -35%

## O=S1NC(Cc2cc3ccccc3cc2Cl)=NO1 (centres undefined)
[4]
  Change: <-15%
[3]; [27]
  Change: -44%

## CCc1c(CC2=NOS(=O)N2)ccc2ccccc12 (centres undefined)
[4]
  Change: <-15%
[3]; dose 5 mg/kg, in the assay text read “at 5 mg/kg” for “at 100 mg/kg”
  Change: -24%

## O=S1NC(Cc2ccc3c(Cl)cccc3c2)=NO1 (centres undefined)
[7]
  Glucose level: 199 mg/dL
[8]
  Glucose level: 223 mg/dL
[3]; dose 100 mg/kg
  Change: -44% and -21%
[9]
  urine volume: 37 mL/day
[10]
  urine volume: 29 mL/day
[11]
  Glucose level: 255 mg/dL
[12]
  Glucose level: 329 mg/dL
[13]
  Glucose level: 5.7 g dl-1 and 2.1 g day-1
[14]
  Glucose level: 111 mg/dL
[15]
  Glucose level: 120 mg/dL
[16]
  Glucose level: 122 mg/dL
[17]
  Glucose level: 118 mg/dL
[18]
  Consumption: 25 g/day
[19]
  Consumption: 25 g/day
[20]
  Consumption: 25 g/day
[21]
  Consumption: 45 mL/day
[22]
  Consumption: 59 mL/day
[23]
  Consumption: 49 mL/day
[24]
  urine volume: 23 mL/day

## O=S1NC(COc2ccc3ccccc3c2)=NO1 (centres undefined)
[1]
  Change: <-15%

## COc1cc2ccccc2cc1CC1=NOS(=O)N1 (centres undefined)
[6]
  Change: -16%

## COc1c(CC2=NOS(=O)N2)ccc2ccccc12 (centres undefined)
[4]
  Change: <-15%
[2]
  Change: -43%

## O=S1NC(CCCCc2ccc3ccccc3c2)=NO1 (centres undefined)
[3]; dose 100 mg/kg
  Change: -28%

## COC(CC1=NOS(=O)N1)c1ccc2ccccc2c1 (centres undefined)
[1]
  Change: <-15%

## O=S1NC(Cc2ccc3cc(F)ccc3c2Cl)=NO1 (centres undefined)
[5]
  Change: <-15%

## O=S1NC(Cc2ccc3cc(Br)ccc3c2)=NO1 (centres undefined)
[4]
  Change: <-15%
[2]
  Change: -25%

## O=S1NC(CSc2ccc3ccccc3c2)=NO1 (centres undefined)
[1]
  Change: -40%

## O=S1NC(Cc2cc3ccccc3cc2C(F)(F)F)=NO1 (centres undefined)
[4]
  Change: <-15%
[3]; [27]
  Change: -30%

## O=S1NC(Cc2ccc3ccc(Br)cc3c2)=NO1 (centres undefined)
[2]
  Change: <-15%

## O=S1NC(c2ccc3ccccc3c2)=NO1 (centres undefined)
[1]
  Change: <-15%

## Cc1cc2ccccc2c(Br)c1CC1=NOS(=O)N1 (centres undefined)
[4]
  Change: <-15%
[2]
  Change: -34%

## O=S1NC(C(Cc2ccccc2)c2ccc3ccccc3c2)=NO1 (centres undefined)
[1]
  Change: <-15%

## COc1c(CC2=NOS(=O)N2)cc(Cl)c2ccccc12 (centres undefined)
[4]
  Change: -17%
[2]
  Change: -31%

## CC(C)(C1=NOS(=O)N1)c1ccc2ccccc2c1 (centres undefined)
[1]
  Change: <-15%

## O=S1NC(Cc2ccc3ccccc3c2F)=NO1 (centres undefined)
[4]
  Change: <-15%
[3]; [27]
  Change: -39%

## CC1(COc2ccc(CC3SC(=O)NC3=O)cc2)CCCCC1 (centres undefined) [CIGLITAZONE]
[7]
  Glucose level: 189 mg/dL

## COc1ccc(Cl)cc1C(=O)NCCc1ccc(S(=O)(=O)NC(=O)NC2CCCCC2)cc1 [GLYBURIDE]
[7]
  Glucose level: 311 mg/dL
[8]
  Glucose level: 297 mg/dL
[14]
  Glucose level: 110 mg/dL
[15]
  Glucose level: 71 mg/dL
[16]
  Glucose level: 51 mg/dL
[17]
  Glucose level: 55 mg/dL

## CN(C)C(=N)NC(=N)N [METFORMIN]
[25]
  Glucose level: 208 mg/dL
[26]
  Glucose level: 253 mg/dL
